Measurements gathered from unrelated publications.
Each line is one published result; the experiments were not run side by side.

| Structure (SMILES) | system | setting | Tmax |
| --- | --- | --- | --- |
| C=CC(=O)N(C)CCOc1c(N)ncnc1-c1cc(F)cc(NC(=O)c2ccc(C3CC3)cc2F)c1C | human, blood | oral, 400 mg, single dose, healthy volunteers | 1.24 h |
| CS(=O)(=O)CCC#N | human, plasma | oral, 100 mg, multiple doses, once daily | 1 h |
| C[C@@]1(c2cc(NC(=O)c3ccc(C#N)cn3)ccc2F)C=CSC(N)=N1 | human, plasma | oral, 3 mg, single dose | 1.25 h |
| CO[C@@H]1[C@H](OC(=O)N2CC(CCN3CCOCC3)C2)CC[C@]2(CO2)[C@H]1[C@@]1(C)O[C@@H]1CC=C(C)C | human, plasma | subcutaneous, 2.4 mg, single dose, healthy volunteers | 0.25 h |
| C[C@@H](Nc1cc(F)cc(F)c1)c1cc(C(=O)N(C)C)cc2c(=O)cc(N3CCOCC3)oc12 | human, plasma | oral, 300 mg, single dose, patients | 1.21 h |
| CCc1nc2c(C)cc(N3CCN(CC(=O)N4CC(O)C4)CC3)cn2c1N(C)c1nc(-c2ccc(F)cc2)c(C#N)s1 | human, plasma | oral, 1000 mg, fed, healthy volunteers | 2 h |
| COc1ccc([C@@H]2CN(C(=O)[C@@H](O)CO)C[C@@]2(C)[C@@H](C)O)cc1OC1CN(c2ccc(C)cn2)C1 | human, plasma | oral, 20 mg, single dose, healthy volunteers | 1.5 h |
| Cn1cc(-c2ccc(S(=O)(=O)[C@@H]3C[C@@H](C(=O)NC4(C#N)CC4)N(C(=O)C4(C(F)(F)F)CC4)C3)c(C(F)(F)F)c2)cn1 | human, plasma | oral, 1 mg, single dose, fasted, healthy volunteers | 4 h |
| NS(=O)(=O)NCCNc1nonc1C(=NO)Nc1ccc(F)c(Br)c1 | human, plasma | oral, 50 mg, multiple doses, once daily, steady state, patients | 2 h |
| Cc1nc(NC(=O)N2CCC[C@H]2C(N)=O)sc1-c1ccnc(C(C)(C)C(F)(F)F)c1 | human, plasma | oral, 400 mg, patients | 2 h |
| C#C[C@]1(COP(=O)(O)OP(=O)(O)OP(=O)(O)O)O[C@@H](n2cnc3c(N)nc(F)nc32)C[C@@H]1O | human, plasma | oral, 5 mg, single dose | 9 h |
| CC(C)(Sc1ccncc1-c1ccc(C#N)c2ccccc12)C(=O)O | male human, plasma | oral, 1 mg, multiple doses, once daily | 0.5 h |
| COc1cc(N2CCC(N3CCN(C)CC3)CC2)ccc1Nc1ncnc(Nc2ccccc2S(=O)(=O)C(C)C)n1 | human, plasma | oral, 125 mg, multiple doses, patients | 2.97 h |
| CC(C)(O)c1ccccc1-c1ccc2[nH]c(/C=C/c3ccc(C(F)(F)F)cc3)nc2c1 | male human, plasma | oral, 2 mg, single dose, fasted | 3.94 h |
| CC(C)n1cc(C#N)c2cc(-n3cc(C(=O)O)cn3)ccc21 | human, plasma | oral, 600 mg, multiple doses, once daily, steady state | 3.5 h |
| CCc1nc(C(N)=O)c(Nc2ccc(N3CCC(N4CCN(C)CC4)CC3)c(OC)c2)nc1NC1CCOCC1 | human, plasma | oral, 80 mg, multiple doses, patients | 4.03 h |
| c1cnc2ccc(Nc3nc(NC4CC4)c4nc[nH]c4n3)cc2c1 | human, plasma | oral, 200 mg/m², patients | 5.7 h |
